{"source": "ChEMBL document CHEMBL2203081", "about": "(Bioorg Med Chem Lett, 2012)", "key": {"[1]": {"molecular_target": "Receptor-type tyrosine-protein kinase FLT3 (Homo sapiens) (UniProt P36888)", "assay": "Inhibition of FLT3 assessed as residual activity at 10 uM relative to control"}, "[2]": {"molecular_target": "Serine/threonine-protein kinase Nek6 (Homo sapiens) (UniProt Q9HC98)", "sequence (Q9HC98 whole entry)": "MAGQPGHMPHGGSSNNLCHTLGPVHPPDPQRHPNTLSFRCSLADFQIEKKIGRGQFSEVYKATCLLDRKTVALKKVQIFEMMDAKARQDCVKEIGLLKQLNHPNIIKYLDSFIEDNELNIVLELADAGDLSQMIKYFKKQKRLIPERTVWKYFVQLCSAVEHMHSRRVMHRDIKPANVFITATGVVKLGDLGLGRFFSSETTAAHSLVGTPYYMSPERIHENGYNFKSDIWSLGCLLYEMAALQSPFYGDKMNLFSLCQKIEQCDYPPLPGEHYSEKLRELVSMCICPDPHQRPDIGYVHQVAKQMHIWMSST", "assay": "Inhibition of NEK6 assessed as residual activity at 10 uM relative to control"}, "[3]": {"molecular_target": "Mitogen-activated protein kinase 9 (Homo sapiens) (UniProt P45984)", "assay": "Inhibition of JNK2 assessed as residual activity at 1 uM", "how_it_was_run": "(§1)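 Radioactivity-based enzymatic activity assay of the named kinase, run as part of a 131-kinase specificity panel at the National Centre for Protein Kinase Profiling (Dundee). Residual activity was read at the stated single inhibitor concentration.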"}, "[4]": {"molecular_target": "Activin receptor type-1B (Homo sapiens) (UniProt P36896)", "assay": "Inhibition of ACVR1B assessed as residual activity at 10 uM relative to control"}, "[5]": {"molecular_target": "Insulin-like growth factor 1 receptor (Homo sapiens) (UniProt P08069)", "assay": "Inhibition of IGF-1R assessed as residual activity at 1 uM", "how_it_was_run": "as §1"}, "[6]": {"molecular_target": "Rho-associated protein kinase 2 (Homo sapiens) (UniProt O75116)", "assay": "Inhibition of ROCK2 assessed as residual activity at 10 uM relative to control"}, "Plasma": {"test_system": "Plasma", "assay": "AUClast in Swiss albino mouse plasma at 10 mg/kg, po", "type": "ADME, organism-based", "design": "dose 10 mg/kg, route oral, time 0 - last", "conditions": "in vivo", "how_it_was_run": "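Male Swiss Albino mice, single dose given intravenously (1 mg/kg) or orally (10 mg/kg). Drug measured in plasma and brain, with AUClast taken for each. The brain/plasma ratio is based on AUClast, and oral bioavailability is derived from the IV and PO plasma data.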"}, "[7]": {"molecular_target": "Mitogen-activated protein kinase 4 (Homo sapiens) (UniProt P31152)", "assay": "Inhibition of ERK4 assessed as residual activity at 10 uM relative to control"}, "[8]": {"molecular_target": "Serine/threonine-protein kinase WNK1 (Homo sapiens) (UniProt Q9H4A3)", "sequence (Q9H4A3 whole entry, looked up)": "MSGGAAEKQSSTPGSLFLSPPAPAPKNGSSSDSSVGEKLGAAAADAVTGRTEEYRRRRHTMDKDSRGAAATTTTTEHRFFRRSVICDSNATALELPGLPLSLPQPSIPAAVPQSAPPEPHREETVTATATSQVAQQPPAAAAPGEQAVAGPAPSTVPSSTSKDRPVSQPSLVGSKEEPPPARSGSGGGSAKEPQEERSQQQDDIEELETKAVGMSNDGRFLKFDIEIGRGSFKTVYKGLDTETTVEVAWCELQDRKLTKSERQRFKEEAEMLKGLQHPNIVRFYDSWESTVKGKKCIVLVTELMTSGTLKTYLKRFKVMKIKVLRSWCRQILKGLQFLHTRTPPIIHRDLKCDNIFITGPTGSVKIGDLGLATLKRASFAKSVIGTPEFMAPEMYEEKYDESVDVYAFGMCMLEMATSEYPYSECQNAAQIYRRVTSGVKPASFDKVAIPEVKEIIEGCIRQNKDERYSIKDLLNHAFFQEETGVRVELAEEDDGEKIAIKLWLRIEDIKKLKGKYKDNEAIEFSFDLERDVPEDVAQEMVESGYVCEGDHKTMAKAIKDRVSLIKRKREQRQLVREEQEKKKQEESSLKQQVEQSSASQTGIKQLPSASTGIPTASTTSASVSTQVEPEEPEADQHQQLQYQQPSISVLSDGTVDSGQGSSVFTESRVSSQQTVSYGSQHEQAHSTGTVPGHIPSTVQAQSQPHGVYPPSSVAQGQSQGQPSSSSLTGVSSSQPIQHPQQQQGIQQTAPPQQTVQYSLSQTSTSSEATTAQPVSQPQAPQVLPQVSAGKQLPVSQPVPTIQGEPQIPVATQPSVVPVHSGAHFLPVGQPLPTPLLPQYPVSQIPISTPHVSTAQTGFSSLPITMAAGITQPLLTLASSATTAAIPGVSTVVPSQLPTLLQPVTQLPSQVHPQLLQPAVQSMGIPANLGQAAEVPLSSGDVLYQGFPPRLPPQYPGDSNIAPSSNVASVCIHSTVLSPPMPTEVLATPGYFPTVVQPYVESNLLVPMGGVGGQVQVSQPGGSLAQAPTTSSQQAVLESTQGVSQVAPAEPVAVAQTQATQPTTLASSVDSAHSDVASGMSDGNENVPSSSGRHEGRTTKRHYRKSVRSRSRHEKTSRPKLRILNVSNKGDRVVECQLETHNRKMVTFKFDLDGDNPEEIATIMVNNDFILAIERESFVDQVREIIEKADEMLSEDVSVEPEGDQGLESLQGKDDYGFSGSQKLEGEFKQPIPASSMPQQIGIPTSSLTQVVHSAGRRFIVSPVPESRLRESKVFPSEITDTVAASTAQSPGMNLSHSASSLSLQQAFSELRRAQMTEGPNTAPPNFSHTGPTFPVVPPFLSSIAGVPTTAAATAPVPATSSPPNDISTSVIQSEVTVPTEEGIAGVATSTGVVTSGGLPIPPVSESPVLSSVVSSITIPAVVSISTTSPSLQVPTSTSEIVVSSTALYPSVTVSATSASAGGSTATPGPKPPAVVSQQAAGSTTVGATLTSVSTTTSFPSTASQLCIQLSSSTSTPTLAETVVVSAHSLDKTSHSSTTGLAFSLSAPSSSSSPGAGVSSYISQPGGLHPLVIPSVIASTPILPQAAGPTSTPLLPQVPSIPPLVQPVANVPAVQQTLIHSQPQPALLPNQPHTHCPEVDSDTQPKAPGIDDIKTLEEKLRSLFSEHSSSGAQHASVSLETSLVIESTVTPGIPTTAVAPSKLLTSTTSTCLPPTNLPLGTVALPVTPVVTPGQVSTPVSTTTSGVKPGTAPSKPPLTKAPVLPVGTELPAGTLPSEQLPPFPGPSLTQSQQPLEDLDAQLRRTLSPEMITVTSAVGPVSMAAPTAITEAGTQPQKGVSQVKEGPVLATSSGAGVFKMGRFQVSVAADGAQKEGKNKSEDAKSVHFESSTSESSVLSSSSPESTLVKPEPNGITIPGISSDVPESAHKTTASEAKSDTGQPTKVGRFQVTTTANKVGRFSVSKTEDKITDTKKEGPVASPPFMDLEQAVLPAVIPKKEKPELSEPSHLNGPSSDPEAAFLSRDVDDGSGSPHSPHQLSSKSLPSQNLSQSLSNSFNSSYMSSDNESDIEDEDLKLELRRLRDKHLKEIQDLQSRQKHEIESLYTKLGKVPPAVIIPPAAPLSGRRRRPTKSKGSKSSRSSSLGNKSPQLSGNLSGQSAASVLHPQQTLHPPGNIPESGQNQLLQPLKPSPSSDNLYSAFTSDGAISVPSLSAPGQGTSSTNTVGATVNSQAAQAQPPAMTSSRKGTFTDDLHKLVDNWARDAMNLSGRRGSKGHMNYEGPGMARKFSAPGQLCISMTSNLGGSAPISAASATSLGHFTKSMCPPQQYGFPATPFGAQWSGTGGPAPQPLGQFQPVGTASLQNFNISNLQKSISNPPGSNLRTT", "assay": "Inhibition of WNK1 assessed as residual activity at 1 uM"}, "[9]": {"molecular_target": "Angiopoietin-1 receptor (Homo sapiens) (UniProt Q02763)", "assay": "Inhibition of TIE2 assessed as residual activity at 1 uM"}, "[10]": {"molecular_target": "Tyrosine-protein kinase CSK (Homo sapiens) (UniProt P41240)", "assay": "Inhibition of CSK assessed as residual activity at 1 uM", "how_it_was_run": "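Radioactivity-based enzymatic assay against a panel of 131 kinases (Dundee profiling). Activity remaining was measured with compound present at the stated concentration.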"}, "[11]": {"molecular_target": "Serine/threonine-protein kinase WNK1 (Homo sapiens) (UniProt Q9H4A3)", "assay": "Inhibition of WNK1 assessed as residual activity at 10 uM"}, "[12]": {"molecular_target": "Cyclin-dependent kinase 11B (Homo sapiens) (UniProt P21127)", "sequence (P21127 whole entry)": "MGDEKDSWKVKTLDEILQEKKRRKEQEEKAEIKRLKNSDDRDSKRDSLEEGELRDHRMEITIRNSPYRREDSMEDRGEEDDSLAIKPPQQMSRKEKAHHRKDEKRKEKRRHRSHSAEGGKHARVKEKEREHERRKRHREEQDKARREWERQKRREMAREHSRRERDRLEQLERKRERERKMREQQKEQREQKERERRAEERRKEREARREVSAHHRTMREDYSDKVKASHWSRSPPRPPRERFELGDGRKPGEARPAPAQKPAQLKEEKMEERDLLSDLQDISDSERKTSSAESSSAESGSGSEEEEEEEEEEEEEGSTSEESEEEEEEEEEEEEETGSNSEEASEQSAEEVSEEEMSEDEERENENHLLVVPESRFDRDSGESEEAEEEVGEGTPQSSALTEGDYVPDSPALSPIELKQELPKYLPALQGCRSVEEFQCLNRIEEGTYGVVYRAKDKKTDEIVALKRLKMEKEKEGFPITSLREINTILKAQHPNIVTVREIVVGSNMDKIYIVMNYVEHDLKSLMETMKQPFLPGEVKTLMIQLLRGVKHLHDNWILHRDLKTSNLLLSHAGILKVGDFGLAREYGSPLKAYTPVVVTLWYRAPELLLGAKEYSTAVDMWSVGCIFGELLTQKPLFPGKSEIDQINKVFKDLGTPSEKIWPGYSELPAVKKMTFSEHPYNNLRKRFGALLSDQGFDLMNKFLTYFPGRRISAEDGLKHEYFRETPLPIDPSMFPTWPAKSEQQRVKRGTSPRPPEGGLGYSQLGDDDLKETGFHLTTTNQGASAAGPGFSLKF", "assay": "Inhibition of CDC2L1 assessed as residual activity at 10 uM relative to control"}, "[13]": {"molecular_target": "Dual specificity tyrosine-phosphorylation-regulated kinase 3 (Homo sapiens) (UniProt O43781)", "assay": "Inhibition of DYRK3 assessed as residual activity at 1 uM", "how_it_was_run": "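Standard radioactivity-based enzymatic kinase assays on a 131-kinase panel run by the Dundee profiling service; residual kinase activity recorded.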"}, "[14]": {"molecular_target": "Serine/threonine-protein kinase Nek6 (Homo sapiens) (UniProt Q9HC98)", "assay": "Inhibition of NEK6 assessed as residual activity at 10 uM"}, "[15]": {"molecular_target": "Ribosomal protein S6 kinase alpha-5 (Homo sapiens) (UniProt O75582)", "assay": "Inhibition of RPS6KA5 N-terminal domain 1 assessed as residual activity at 10 uM relative to control"}, "Mus musculus": {"test_system": "Mus musculus", "assay": "Inhibition of LRRK2 in mouse assessed as inhibition of Ser935 autophosphorylation in spleen at 100 mg/kg, ip by immunoblot method", "type": "functional, organism-based", "design": "dose 100 mg/kg"}, "[16]": {"molecular_target": "MAP kinase-interacting serine/threonine-protein kinase 2 (Homo sapiens) (UniProt Q9HBH9)", "assay": "Inhibition of MKNK2 assessed as residual activity at 10 uM relative to control"}, "[17]": {"molecular_target": "Serine/threonine-protein kinase PAK 2 (Homo sapiens) (UniProt Q13177)", "assay": "Inhibition of PAK2 assessed as residual activity at 1 uM"}, "[18]": {"molecular_target": "Phosphatidylinositol 4-phosphate 3-kinase C2 domain-containing subunit beta (Homo sapiens) (UniProt O00750)", "sequence (O00750 whole entry, the tested form may be a part)": "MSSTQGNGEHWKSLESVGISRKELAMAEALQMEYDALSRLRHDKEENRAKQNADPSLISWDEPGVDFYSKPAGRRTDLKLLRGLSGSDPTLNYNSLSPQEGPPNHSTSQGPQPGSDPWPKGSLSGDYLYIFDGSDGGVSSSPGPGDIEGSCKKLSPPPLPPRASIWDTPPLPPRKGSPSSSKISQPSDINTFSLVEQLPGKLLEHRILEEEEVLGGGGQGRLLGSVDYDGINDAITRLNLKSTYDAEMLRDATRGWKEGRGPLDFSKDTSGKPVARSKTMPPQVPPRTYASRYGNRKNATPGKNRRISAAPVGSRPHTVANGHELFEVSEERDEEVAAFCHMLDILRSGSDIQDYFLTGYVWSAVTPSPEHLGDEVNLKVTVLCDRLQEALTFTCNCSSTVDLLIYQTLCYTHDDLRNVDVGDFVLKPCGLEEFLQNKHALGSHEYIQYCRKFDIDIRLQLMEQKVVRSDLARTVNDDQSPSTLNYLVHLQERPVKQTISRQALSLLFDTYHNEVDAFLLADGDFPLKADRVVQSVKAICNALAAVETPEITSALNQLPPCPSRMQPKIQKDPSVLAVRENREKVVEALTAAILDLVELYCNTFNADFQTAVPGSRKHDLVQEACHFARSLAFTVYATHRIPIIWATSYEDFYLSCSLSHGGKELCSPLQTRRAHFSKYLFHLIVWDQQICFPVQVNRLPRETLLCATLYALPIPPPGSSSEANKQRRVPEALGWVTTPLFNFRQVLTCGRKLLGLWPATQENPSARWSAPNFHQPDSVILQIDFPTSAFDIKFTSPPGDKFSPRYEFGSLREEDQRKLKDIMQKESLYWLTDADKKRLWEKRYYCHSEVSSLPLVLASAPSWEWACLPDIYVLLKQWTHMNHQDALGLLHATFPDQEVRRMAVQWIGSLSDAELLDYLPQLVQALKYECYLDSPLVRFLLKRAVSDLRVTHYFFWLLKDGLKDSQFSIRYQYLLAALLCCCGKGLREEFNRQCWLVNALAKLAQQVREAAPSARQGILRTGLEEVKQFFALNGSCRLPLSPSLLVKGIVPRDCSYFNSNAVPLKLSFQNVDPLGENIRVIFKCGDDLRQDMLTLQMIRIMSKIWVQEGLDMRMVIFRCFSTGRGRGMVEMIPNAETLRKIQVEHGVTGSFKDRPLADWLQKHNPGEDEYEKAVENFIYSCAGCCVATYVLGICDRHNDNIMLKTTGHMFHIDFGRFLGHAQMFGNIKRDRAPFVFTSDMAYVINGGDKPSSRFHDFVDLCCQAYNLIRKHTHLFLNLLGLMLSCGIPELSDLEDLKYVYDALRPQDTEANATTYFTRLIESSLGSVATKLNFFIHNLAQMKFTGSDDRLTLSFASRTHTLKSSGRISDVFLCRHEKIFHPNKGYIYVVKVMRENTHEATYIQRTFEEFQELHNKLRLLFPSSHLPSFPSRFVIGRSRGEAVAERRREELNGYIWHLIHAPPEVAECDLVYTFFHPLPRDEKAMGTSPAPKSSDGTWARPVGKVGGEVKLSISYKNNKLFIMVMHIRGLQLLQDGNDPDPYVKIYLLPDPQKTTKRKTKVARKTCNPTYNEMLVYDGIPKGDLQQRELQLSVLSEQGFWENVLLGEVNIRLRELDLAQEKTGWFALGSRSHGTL", "assay": "Inhibition of PIK3C2B assessed as residual activity at 10 uM relative to control"}, "[19]": {"molecular_target": "T1, Mitogen-activated protein kinase kinase kinase 7 (Homo sapiens) (UniProt O43318)", "T1 sequence (whole entry)": "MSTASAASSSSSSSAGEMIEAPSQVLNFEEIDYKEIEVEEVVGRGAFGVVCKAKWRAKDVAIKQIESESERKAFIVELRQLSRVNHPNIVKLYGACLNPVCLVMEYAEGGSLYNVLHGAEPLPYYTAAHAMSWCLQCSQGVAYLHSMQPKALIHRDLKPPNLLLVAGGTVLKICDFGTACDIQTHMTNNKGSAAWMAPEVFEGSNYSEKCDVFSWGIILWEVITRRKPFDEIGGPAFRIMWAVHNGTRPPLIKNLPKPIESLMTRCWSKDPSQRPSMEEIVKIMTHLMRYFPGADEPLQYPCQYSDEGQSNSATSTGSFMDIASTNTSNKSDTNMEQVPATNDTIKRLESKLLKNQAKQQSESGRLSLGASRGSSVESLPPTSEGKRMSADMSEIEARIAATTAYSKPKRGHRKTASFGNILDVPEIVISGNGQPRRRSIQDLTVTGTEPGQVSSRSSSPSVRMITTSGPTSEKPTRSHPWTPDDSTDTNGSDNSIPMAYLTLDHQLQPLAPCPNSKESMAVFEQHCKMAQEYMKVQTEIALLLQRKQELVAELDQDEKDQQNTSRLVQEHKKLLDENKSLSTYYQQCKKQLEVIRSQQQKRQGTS", "assay": "Inhibition of TAK1 assessed as residual activity at 10 uM relative to control"}, "[20]": {"molecular_target": "Leucine-rich repeat serine/threonine-protein kinase 2 (Mus musculus) (UniProt Q5S006)", "assay": "Inhibition of LRRK2 in Swiss mouse 3T3 cells assessed as inhibition of Ser910 autophosphorylation after 90 mins by immunoblot method", "type": "cell-based", "conditions": "NIH3T3"}, "[21]": {"molecular_target": "RAC-gamma serine/threonine-protein kinase (Homo sapiens) (UniProt Q9Y243)", "assay": "Inhibition of AKT3 assessed as residual activity at 10 uM relative to control"}, "[22]": {"molecular_target": "Protein kinase C eta type (Homo sapiens) (UniProt P24723)", "assay": "Inhibition of PRKCH assessed as residual activity at 10 uM relative to control"}, "[23]": {"molecular_target": "Insulin receptor (Homo sapiens) (UniProt P06213)", "assay": "Inhibition of INSR assessed as residual activity at 10 uM relative to control"}, "[24]": {"molecular_target": "Dual specificity protein kinase CLK1 (Homo sapiens) (UniProt P49759)", "assay": "Inhibition of CLK1 assessed as residual activity at 10 uM relative to control"}}, "note": "Calls of active or inactive are those of the source. The rule behind the calls is not given here."}
{"compound": "O=C(Nc1cccnc1)c1cc(-c2ccnc(F)c2)ccc1OCc1ccccc1", "values": [{"measurement": "Activity", "setting": "[1]", "value": 66, "unit": "%"}, {"measurement": "Activity", "setting": "[2]", "value": 50, "unit": "%"}, {"measurement": "Activity", "setting": "[3]", "value": 107, "unit": "%"}, {"measurement": "Activity", "setting": "[4]", "value": 43, "unit": "%"}, {"measurement": "Activity", "setting": "[5]", "value": 123, "unit": "%"}, {"measurement": "Activity", "setting": "[6]", "value": 47, "unit": "%"}, {"measurement": "AUClast", "setting": "Plasma", "value": 635.3, "unit": "ng·h/mL"}, {"measurement": "Activity", "setting": "[7]", "value": 59, "unit": "%"}, {"measurement": "Activity", "setting": "[8]", "value": 104, "unit": "%"}, {"measurement": "Activity", "setting": "[9]", "value": 119, "unit": "%"}, {"measurement": "Activity", "setting": "[10]", "value": 104, "unit": "%"}, {"measurement": "Activity", "setting": "[11]", "value": 106, "unit": "%"}, {"measurement": "Activity", "setting": "[12]", "value": 67, "unit": "%"}, {"measurement": "Activity", "setting": "[13]", "value": 101, "unit": "%"}, {"measurement": "Activity", "setting": "[14]", "value": 65, "unit": "%"}, {"measurement": "Activity", "setting": "[15]", "value": 77, "unit": "%"}, {"measurement": "inhibition", "setting": "Mus musculus", "value": "Active"}, {"measurement": "Activity", "setting": "[16]", "value": 52, "unit": "%"}, {"measurement": "Activity", "setting": "[17]", "value": 116, "unit": "%"}, {"measurement": "Activity", "setting": "[18]", "value": 42, "unit": "%"}, {"measurement": "Activity", "setting": "[19]", "value": 59, "unit": "%"}, {"measurement": "inhibition", "setting": "[20]", "value": "Dose-dependent effect"}, {"measurement": "Activity", "setting": "[21]", "value": 51, "unit": "%"}, {"measurement": "Activity", "setting": "[22]", "value": 59, "unit": "%"}, {"measurement": "Activity", "setting": "[23]", "value": 44, "unit": "%"}, {"measurement": "Activity", "setting": "[24]", "value": 66, "unit": "%"}]}
